Experimental data from ChEMBL document CHEMBL1153936, “Synthesis and pharmacological evaluation of (2-oxaadamant-1-yl)amines” (Bioorg Med Chem, 2009).
Active and inactive are the calls of the source. The rule behind the calls is not given here.

Columns and labels:
[1] = Antagonist activity against glutamate receptor in rat cerebellar granule neurons assessed as inhibition of glutamate-induced increase in intracellular calcium level by Fura-2 AM dye based fluorimetry; format: functional, cell-based
How it was run: (§1)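 Primary cerebellar granule neurons were grown on poly-L-lysine-coated glass coverslips and used after 7–14 days in vitro. Cells were loaded with 6 μM Fura-2 AM for 45 min. Fluorometry was done in Locke-Hepes buffer at 37 °C with mild agitation, recorded over 1200 s. Cells were stimulated with NMDA or glutamate at 100 μM plus 10 μM glycine. Test compound was then added at cumulative rising concentrations. IC50 came from variable-slope nonlinear regression of % inhibition. Values are means ± SEM, n ≥ 3 separate experiments on three culture batches.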

[2] = molecular target: Glutamate NMDA receptor; experiment: Antagonist activity against NMDA receptor in rat cerebellar granule neurons assessed as inhibition of NMDA -induced increase in intracellular calcium level by Fura-2 AM dye based fluorimetry; format: functional, cell-based; how it was run: as §1
[3] = tested on: Trypanosoma brucei; experiment: Antitrypanosomal activity against Trypanosoma brucei 427 assessed as parasite growth inhibition up to 5 mg/mL after 48 hrs; format: functional, organism-based
[4] = tested on: Trypanosoma brucei; experiment: Antitrypanosomal activity against Trypanosoma brucei 427 assessed as parasite growth inhibition after 48 hrs; format: functional, organism-based; conditions: Trypanosoma brucei, 427, 48 h
[5] = tested on: Human alphaherpesvirus 1; experiment: Antiviral activity against HSV1 assessed as inhibition of viral replication; format: functional, organism-based
How it was run: (§2)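 Cell-culture virus replication assays. Inhibition of viral replication and compound cytotoxicity were scored by microscopic examination, then confirmed by a colorimetric MTS cell viability assay.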

[6] = tested on: Human alphaherpesvirus 2; experiment: Antiviral activity against HSV2 assessed as inhibition of viral replication; format: functional, organism-based; how it was run: as §2
[7] = tested on: Vaccinia virus; experiment: Antiviral activity against Vaccinia virus assessed as inhibition of viral replication; format: functional, organism-based; conditions: Orthopoxvirus vaccinia
How it was run: (§3)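 Cell-culture virus replication assay. Inhibition of virus-induced effects and compound cytotoxicity were scored by microscopic examination and confirmed by colorimetric MTS cell-viability readout.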

[8] = tested on: Feline coronavirus; experiment: Antiviral activity against Feline coronavirus assessed as inhibition of viral replication; format: functional, organism-based; how it was run: as §2
[9] = tested on: Human respirovirus 3; experiment: Antiviral activity against parainfluenza virus 3 assessed as inhibition of viral replication; format: functional, organism-based; how it was run: as §2
[10] = tested on: Respiratory syncytial virus; experiment: Antiviral activity against Respiratory syncytial virus assessed as inhibition of viral replication; format: functional, organism-based; how it was run: as §2
[11] = tested on: Vesicular stomatitis virus; experiment: Antiviral activity against Vesicular stomatitis virus assessed as inhibition of viral replication; format: functional, organism-based; how it was run: as §3
[12] = tested on: Sindbis virus; experiment: Antiviral activity against Sindbis virus assessed as inhibition of viral replication; format: functional, organism-based; how it was run: as §2
[13] = tested on: Punta Toro virus; experiment: Antiviral activity against Punta Toro virus assessed as inhibition of viral replication; format: functional, organism-based; how it was run: as §2
[14] = tested on: Coxsackievirus B4; experiment: Antiviral activity against Coxsackievirus B4 assessed as inhibition of viral replication; format: functional, organism-based; how it was run: as §2
[15] = tested on: Mammalian orthoreovirus 1; experiment: Antiviral activity against Reovirus 1 assessed as inhibition of viral replication; format: functional, organism-based; how it was run: as §2
[16] = tested on: Influenza A virus; experiment: Antiviral activity against Influenza A virus (A/Puerto Rico/8/34(H1N1)) assessed as inhibition of viral replication; format: functional, organism-based; conditions: A/Puerto Rico/8/1934(H1N1); how it was run: as §3
[17] = tested on: Influenza A virus H3N2; experiment: Antiviral activity against Influenza A virus (A/Hong Kong/7/1987(H3N2)) assessed as inhibition of viral replication; format: functional, organism-based; how it was run: as §3
[18] = tested on: Influenza B virus; experiment: Antiviral activity against Influenza B virus (B/Hong Kong/05/1972) assessed as inhibition of viral replication; format: functional, organism-based; how it was run: as §3

c1ccc(CN(Cc2ccccc2)C23CC4CC(CC(C4)O2)C3)cc1
IC50 [1]: > 500 µM | IC50 [2]: > 200 µM | Activity [3]: inactive

CCC12CC3CC(C1)CC(N(C)C)(C3)O2
IC50 [1]: 106 µM | IC50 [2]: 55 µM | IC50 [4]: 10.9 µM | IC90 [4]: 15.5 µM

CCC12CC3CC(C1)CC(NC)(C3)O2
IC50 [1]: 108 µM | IC50 [2]: 32 µM | Activity [5]: inactive | Activity [6]: inactive | Activity [7]: inactive | Activity [8]: inactive | Activity [9]: inactive | Activity [10]: inactive | Activity [11]: inactive | Activity [12]: inactive | Activity [13]: inactive | Activity [14]: inactive | Activity [15]: inactive | Activity [16]: inactive | Activity [17]: inactive | Activity [18]: inactive

CN(Cc1ccccc1)C12CC3CC(CC(C3)O1)C2
IC50 [1]: > 500 µM | IC50 [2]: > 200 µM | Activity [3]: inactive

CC12CC3CC(C1)CC(NN)(C3)O2
IC50 [1]: > 500 µM | IC50 [2]: > 200 µM

CC12CC3CC(C1)CC(N)(C3)O2
IC50 [1]: > 500 µM | IC50 [2]: > 200 µM

c1ccc(CNC23CC4CC(CC(C4)O2)C3)cc1
IC50 [1]: > 500 µM | IC50 [2]: > 200 µM | Activity [5]: inactive | Activity [6]: inactive | Activity [7]: inactive | Activity [8]: inactive | Activity [9]: inactive | Activity [10]: inactive | Activity [11]: inactive | Activity [12]: inactive | Activity [13]: inactive | Activity [14]: inactive | Activity [15]: inactive | Activity [16]: inactive | Activity [17]: inactive | Activity [18]: inactive | Activity [3]: inactive

c1ccc(CCNC23CC4CC(CC(C4)O2)C3)cc1
IC50 [1]: > 500 µM | IC50 [2]: > 200 µM | Activity [3]: inactive

CCC12CC3CC(C1)CC(NCc1ccccc1)(C3)O2
IC50 [1]: > 500 µM | IC50 [2]: > 200 µM

NC12CC3CC(C1)CC(C1CCCCC1)(C3)O2
IC50 [1]: > 500 µM | IC50 [2]: 94 µM | Activity [5]: inactive | Activity [6]: inactive | Activity [7]: inactive | Activity [8]: inactive | Activity [9]: inactive | Activity [10]: inactive | Activity [11]: inactive | Activity [12]: inactive | Activity [13]: inactive | Activity [14]: inactive | Activity [15]: inactive | Activity [16]: inactive | Activity [17]: inactive | Activity [18]: inactive

NC12CC3CC(CC(C3)C1)C2 [AMANTADINE]
IC50 [4]: > 130 µM

CN(C)C12CC3CC(CC(C)(C3)O1)C2
IC50 [1]: > 500 µM | IC50 [2]: > 200 µM | IC50 [4]: 3.97 µM | IC90 [4]: 6.82 µM

NNC12CC3CC(C1)CC(c1ccccc1)(C3)O2
IC50 [1]: > 500 µM

CCC12CC3CC(CC(N)(C3)O1)C2
IC50 [1]: 223 µM | IC50 [2]: 83 µM

CC(N)C12CC3CC(CC(C3)C1)C2 (stereo not given) [RIMANTADINE]
IC90 [4]: 14 µM

NC12CC3CC(CC(C3)O1)C2
IC50 [1]: > 500 µM | IC50 [2]: > 200 µM | Activity [5]: inactive | Activity [6]: inactive | Activity [7]: inactive | Activity [8]: inactive | Activity [9]: inactive | Activity [10]: inactive | Activity [11]: inactive | Activity [12]: inactive | Activity [13]: inactive | Activity [14]: inactive | Activity [15]: inactive | Activity [16]: inactive | Activity [17]: inactive | Activity [18]: inactive | Activity [3]: inactive

CCC12CC3CC(C1)CC(N(C)Cc1ccccc1)(C3)O2
IC50 [1]: > 500 µM | IC50 [2]: > 200 µM

CCN(CC)C12CC3CC(CC(CC)(C3)O1)C2
IC50 [1]: 22 µM | IC50 [2]: 14 µM

CN(CCc1ccccc1)C12CC3CC(CC(C3)O1)C2
IC50 [1]: > 500 µM | IC50 [2]: > 200 µM | Activity [3]: inactive

NC12CC3CC(C1)CC(c1ccccc1)(C3)O2
IC50 [1]: 350 µM | IC50 [2]: 226 µM | Activity [5]: inactive | Activity [6]: inactive | Activity [7]: inactive | Activity [8]: inactive | Activity [9]: inactive | Activity [10]: inactive | Activity [11]: inactive | Activity [12]: inactive | Activity [13]: inactive | Activity [14]: inactive | Activity [15]: inactive | Activity [16]: inactive | Activity [17]: inactive | Activity [18]: inactive

CNC12CC3CC(CC(C3)O1)C2
IC50 [1]: > 500 µM | IC50 [2]: > 200 µM | Activity [5]: inactive | Activity [6]: inactive | Activity [7]: inactive | Activity [8]: inactive | Activity [9]: inactive | Activity [10]: inactive | Activity [11]: inactive | Activity [12]: inactive | Activity [13]: inactive | Activity [14]: inactive | Activity [15]: inactive | Activity [16]: inactive | Activity [17]: inactive | Activity [18]: inactive | Activity [3]: inactive

CCC12CC3CC(C1)CC(NN)(C3)O2
IC50 [1]: > 500 µM
